The list is not random: actives were taken first. Their share in the collection is about 5.1%.
NF-kB neuron act: activators of NF-kB expression in neurons, primary screen, cell-based, HTS; human neuronal cells, NF-kB reporter expression; hits give high values; fold change at 12.5 µM; 1.6% of 190,000 active; AID 1239, 2008; in the data active means fold change above about 3.3
APP 5'UTR act: activators of APP 5'UTR luciferase reporter, primary screen, SH-SY5Y cells; activation, % at 2 µM; 1% of 190,000 active; SH-SY5Y APP 5'UTR luciferase reporter, luminescence; zero percent = DMSO vehicle wells;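 active means activation above a set limit, based on mean plus 3 SD of controls, cut at about 140% in these data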
STAT1 blocker: STAT1 signaling inhibitors, primary screen, cell-based, HTS, luciferase reporter | NIH 3T3 STAT1-luciferase reporter, IFN-gamma, luminescence | inhibition, % at 5.5 µM | 0.35% of 200,000 active | AID 920, 2007;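 active means inhibition above a set limit, the mean inhibition across all tested compounds plus 3 SD, cut at about 34% in these data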;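 further: 0% = IFN-gamma with DMSO and 100% = IFN-gamma with 300 µM nifuroxazide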
STAT3 blocker: IL-6 driven STAT3 reporter inhibitors, primary screen, U3A cells, luciferase, luminescence, MLSCN library. IL-6 STAT3-luciferase reporter; host cell line lacks STAT1. inhibition, % at 5.5 µM. 0.89% of 190,000 active;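 active means inhibition above the mean inhibition across all screened compounds plus 3 SD, cut at about 44% in these data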;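 further: 0% = DMSO only wells and 100% = 100 µM nifuroxazide control wells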
STAT3 act-1: IL-6 driven STAT3 reporter potentiators, primary screen, U3A cells, luciferase, luminescence, MLSCN library | AID 871, 2007 | IL-6 STAT3-luciferase reporter; 100% = signal with IL-6 EC80 alone | activation (% of control), % at 5.6 µM | 0.91% of 190,000 active;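 active means activation above the screen-wide mean of compound activation plus 3 SD, cut at about 130% in these data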;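 further: 0% = background luminescence of wells with medium and substrate only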
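System – human U3A cells carrying STAT3-luciferase construct · Probe or stimulus – Interleukin-6, 33 ng/mL · Schedule – compound 1 h, then IL-6 6 h at 37 °C · Signal – luminescence from STAT3-driven luciferase reporter · Evaluation – percent of IL-6-only median luminescence · Benchmarks – IL-6-only high control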
STAT1 act-1: STAT1 signaling activators, primary screen, cell-based, HTS, luciferase reporter. NIH 3T3 STAT1-luciferase reporter, IFN-gamma, luminescence; 100% = IFN-gamma alone, no compound. activation (% of control), % at 5.5 µM. 2.6% of 200,000 active;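 active means activation above the screen-wide mean activation plus 3 SD, cut at about 130% in these data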;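 further: raw ratio to IFN-gamma control signal so 100% means no change and 0% no light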
STAT3 act-2: STAT3 reporter potentiators, retest of hits, confirmation, U3A cells, luciferase, luminescence; shares compounds with STAT3 act-1; IL-6 potentiation; U3A cells lack STAT1; 100 means same as IL-6 alone; potentiation (% of control), % at 5.7 µM; 64% of 1,200 active;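 active means percent activation of the STAT3 luciferase reporter above a set limit taken from the earlier primary screen, cut at about 130% in these data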;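 further: 0% = background signal of medium plus substrate and 100% = median of IL-6 with DMSO wells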
NFkB act STAT3ct: NF-kB reporter activators in human cells, counter-screen for STAT3 activator project; 11% of 1,200 active; shares compounds with STAT3 act-1; activation (% of control), % at 5.7 µM; NF-kappaB reporter activation; in the data active means activation above about 120%;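 further: reporter induced by TNF-alpha stimulation; 100% = median of stimulated DMSO wells and 0% = no signal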
STAT1 act-2: STAT1 reporter activators, IFN-gamma induced, counter-screen for STAT3 activator project, cell-based, NIH 3T3, luciferase luminescence. shares compounds with STAT3 act-1. NIH 3T3 STAT1-luciferase reporter. activation (% of control), % at 5.7 µM. 13% of 1,200 active;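 active means activation above the solvent-only control well mean plus 3 SD, set per screening run, cut at about 120% in these data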;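 further: 100% = IFN-gamma with DMSO median signal so 100% means no change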
The depositor's hits bear a star.

For O=P(c1ccccc1)(c1ccccc1)c1nc(-c2ccc(Cl)cc2)oc1N1CCOCC1 the results were NF-kB neuron act 0.97, APP 5'UTR act 14, STAT1 blocker -1, STAT3 blocker 17, STAT3 act-1 92 and STAT1 act-1 100.
`CS(=O)(=O)c1ccc2nc(NC(=O)C3CCCO3)sc2c1` (stereo not given) gave NF-kB neuron act 0.98, APP 5'UTR act 32, STAT1 blocker -29, STAT3 blocker 4, STAT3 act-1 99 and STAT1 act-1 124.
Screening COc1ccc(C2CC3(CC(C)(C)NC(=O)N3)Oc3cc(O)ccc32)cc1 (stereo not given) returned NF-kB neuron act 1.2, APP 5'UTR act 4, STAT1 blocker -2, STAT3 blocker -125, STAT3 act-1 211*, STAT1 act-1 102, STAT3 act-2 176*, NFkB act STAT3ct 110 and STAT1 act-2 119.
Screening CCOC(=O)CC(NC(=O)CCc1c(C)nc2ncnn2c1C)c1ccc(OC(C)C)cc1 (stereo not given) returned NF-kB neuron act 1.2, APP 5'UTR act 10, STAT1 blocker 2, STAT3 blocker 8, STAT3 act-1 103 and STAT1 act-1 97.
`N#Cc1nc(N2CCCCC2)nc(N2CCOCC2)n1` gave NF-kB neuron act 1.6, APP 5'UTR act -17, STAT1 blocker -3, STAT3 blocker 15, STAT3 act-1 90 and STAT1 act-1 102.
For O=C(NCCN1CCN(c2cccc(Cl)c2)CC1)c1ccc(CSc2nc3ccncc3[nH]2)cc1 the results were NF-kB neuron act 1.1, APP 5'UTR act 7, STAT1 blocker 13, STAT3 blocker 18, STAT3 act-1 86 and STAT1 act-1 87.
Screening COC(=O)c1sccc1NC(=O)c1ccccc1 returned NF-kB neuron act 1.1, APP 5'UTR act 8, STAT1 blocker -9, STAT3 blocker 8, STAT3 act-1 98 and STAT1 act-1 108.
`CCn1nc(C)c(CN2CCCC(CO)(Cc3cccc(Cl)c3)C2)c1C` (stereo not given) gave NF-kB neuron act 1.2, APP 5'UTR act 7, STAT1 blocker 17, STAT3 blocker 5, STAT3 act-1 99 and STAT1 act-1 83.
`CCN(CC)c1ccc(N=Nc2ncn[nH]2)cc1` gave NF-kB neuron act 2.6, APP 5'UTR act 49, STAT1 blocker -2, STAT3 blocker 13, STAT3 act-1 93 and STAT1 act-1 104.
CCOC(=O)C1=C(C)NC2=C(C(=O)CCC2)C1c1coc2ccccc2c1=O (stereo not given) was read as NF-kB neuron act 0.9, APP 5'UTR act 2, STAT1 blocker 0, STAT3 blocker -44, STAT3 act-1 145*, STAT1 act-1 100, STAT3 act-2 150*, NFkB act STAT3ct 101 and STAT1 act-2 102.
Screening CN1CCC(=NNC(=O)C(=O)Nc2ccccc2F)CC1 returned NF-kB neuron act 1.3, APP 5'UTR act 11, STAT1 blocker 0, STAT3 blocker 15, STAT3 act-1 97 and STAT1 act-1 100.
For O=C(Nc1nnc(CC(=O)N2CCOCC2)s1)c1cccs1 the results were NF-kB neuron act 1.2, APP 5'UTR act -6, STAT1 blocker 1, STAT3 blocker -53, STAT3 act-1 147*, STAT1 act-1 96, STAT3 act-2 98, NFkB act STAT3ct 106 and STAT1 act-2 106.
Screening CCOC(=O)c1c(C)[nH]c(C(=O)COC(=O)CCSc2ccccc2)c1C returned NF-kB neuron act 1.2, APP 5'UTR act 39, STAT1 blocker -16, STAT3 blocker -9, STAT3 act-1 109 and STAT1 act-1 115.
For O=S(=O)(Nc1cc(Sc2cccc3cccnc23)c(O)c2ccccc12)c1ccccc1 the results were NF-kB neuron act 0.5, APP 5'UTR act -75, STAT1 blocker 4, STAT3 blocker -96, STAT3 act-1 176*, STAT1 act-1 96, STAT3 act-2 148*, NFkB act STAT3ct 128* and STAT1 act-2 128*.
For c1ccc(-c2ccccc2OCCOCCN2CCc3ccccc3C2)cc1 the results were NF-kB neuron act 0.99, APP 5'UTR act 12, STAT1 blocker 21, STAT3 blocker -29, STAT3 act-1 138*, STAT1 act-1 79, STAT3 act-2 127, NFkB act STAT3ct 107 and STAT1 act-2 89.
Cc1ccc(S(=O)(=O)Nc2cc(C(C(=O)OC(C)C)C(=O)C(F)(F)F)c(O)c3ccccc23)c(C)c1 (stereo not given) was read as NF-kB neuron act 0.85, APP 5'UTR act 4, STAT1 blocker -3, STAT3 blocker -45, STAT3 act-1 138*, STAT1 act-1 102, STAT3 act-2 110, NFkB act STAT3ct 102 and STAT1 act-2 102.
`Cc1cnc(NC(=O)c2c(O)c3cccc4c3n(c2=O)CCC4)s1` gave NF-kB neuron act 1.3, APP 5'UTR act 3, STAT1 blocker -2, STAT3 blocker -72, STAT3 act-1 165*, STAT1 act-1 102, STAT3 act-2 149*, NFkB act STAT3ct 101 and STAT1 act-2 102.
`Nc1n[nH]c2ccccc12` gave NF-kB neuron act 1.5, APP 5'UTR act -15, STAT1 blocker 1, STAT3 blocker -44, STAT3 act-1 136*, STAT1 act-1 98, STAT3 act-2 141*, NFkB act STAT3ct 101 and STAT1 act-2 97.
For Cc1ccc(/C=C/c2nnc(-c3ccccc3)o2)cc1 the results were NF-kB neuron act 2.3, APP 5'UTR act 16, STAT1 blocker -7, STAT3 blocker 32, STAT3 act-1 78 and STAT1 act-1 106.
For O=C(Cc1cscn1)c1ccc(O)cc1O the results were NF-kB neuron act 1.2, APP 5'UTR act 1, STAT1 blocker -3, STAT3 blocker -49, STAT3 act-1 146*, STAT1 act-1 103, STAT3 act-2 100, NFkB act STAT3ct 100 and STAT1 act-2 104.
For COC(=O)Cc1c(O)ccn(Cc2cccc3ccccc23)c1=O the results were NF-kB neuron act 1.1, APP 5'UTR act 7, STAT1 blocker 5, STAT3 blocker 4, STAT3 act-1 105 and STAT1 act-1 96.

Screening results from PubChem BioAssay.
